Assays:
Details in all cases: stereoisomer not certain
UniProt A2ATE5 = target: T1, UniProt A2ATE5
T1 sequence (whole entry): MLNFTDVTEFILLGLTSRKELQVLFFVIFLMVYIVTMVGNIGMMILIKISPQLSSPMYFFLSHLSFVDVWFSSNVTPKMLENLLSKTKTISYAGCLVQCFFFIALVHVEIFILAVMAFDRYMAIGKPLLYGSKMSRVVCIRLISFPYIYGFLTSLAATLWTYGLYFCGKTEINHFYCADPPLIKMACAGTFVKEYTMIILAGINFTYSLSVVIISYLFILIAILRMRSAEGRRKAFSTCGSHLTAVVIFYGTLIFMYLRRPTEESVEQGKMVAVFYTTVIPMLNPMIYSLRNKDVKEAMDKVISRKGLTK
Summary of the method: (§1)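 Values were gathered from published papers (main text and supplementary material), with extra details requested from the original authors when needed, and checked for typos and inconsistencies. Each receptor–molecule pair is called responsive (active) if the original authors judged the measured signal statistically different from baseline, and non-responsive (inactive) otherwise. Assay methods varied by source, often transient mammalian cell-line luciferase assays. Recorded details include cell line, G-protein, co-transfected protein and tags.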

UniProt A2AVB0 = target: T2, UniProt A2AVB0
T2 sequence (whole entry): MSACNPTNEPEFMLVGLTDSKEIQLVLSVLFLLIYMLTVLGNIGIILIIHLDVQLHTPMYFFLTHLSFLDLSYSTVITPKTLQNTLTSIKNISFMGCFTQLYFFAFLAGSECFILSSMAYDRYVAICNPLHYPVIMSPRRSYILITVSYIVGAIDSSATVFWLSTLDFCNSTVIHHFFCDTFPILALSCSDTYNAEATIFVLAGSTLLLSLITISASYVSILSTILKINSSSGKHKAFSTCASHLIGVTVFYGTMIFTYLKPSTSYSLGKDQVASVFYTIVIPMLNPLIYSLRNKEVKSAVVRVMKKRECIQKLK
Summary of the method: as §1

UniProt E1BM68 = target: T3, UniProt E1BM68
T3 sequence (whole entry): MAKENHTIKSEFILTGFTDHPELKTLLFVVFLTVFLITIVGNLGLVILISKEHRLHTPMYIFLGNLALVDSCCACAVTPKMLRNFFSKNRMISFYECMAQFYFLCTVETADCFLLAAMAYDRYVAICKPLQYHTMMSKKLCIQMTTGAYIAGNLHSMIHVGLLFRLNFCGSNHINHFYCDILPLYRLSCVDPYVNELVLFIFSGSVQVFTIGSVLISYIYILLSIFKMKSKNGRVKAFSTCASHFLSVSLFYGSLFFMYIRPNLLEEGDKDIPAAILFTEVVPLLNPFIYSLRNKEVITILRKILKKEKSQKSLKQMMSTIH
Summary of the method: as §1

UniProt E9PVX1 = target: T4, UniProt E9PVX1
T4 sequence (whole entry): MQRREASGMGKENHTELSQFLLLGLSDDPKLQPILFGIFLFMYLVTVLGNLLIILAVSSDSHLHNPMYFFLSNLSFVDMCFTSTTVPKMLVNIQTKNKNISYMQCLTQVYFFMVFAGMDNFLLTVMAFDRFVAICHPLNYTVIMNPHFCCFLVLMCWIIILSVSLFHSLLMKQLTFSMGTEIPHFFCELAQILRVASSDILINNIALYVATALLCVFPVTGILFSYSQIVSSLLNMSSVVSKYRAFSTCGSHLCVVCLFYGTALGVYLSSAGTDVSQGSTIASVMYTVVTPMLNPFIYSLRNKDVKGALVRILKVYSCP
Summary of the method: as §1

UniProt E9PZ66 = target: T5, UniProt E9PZ66
T5 sequence (whole entry): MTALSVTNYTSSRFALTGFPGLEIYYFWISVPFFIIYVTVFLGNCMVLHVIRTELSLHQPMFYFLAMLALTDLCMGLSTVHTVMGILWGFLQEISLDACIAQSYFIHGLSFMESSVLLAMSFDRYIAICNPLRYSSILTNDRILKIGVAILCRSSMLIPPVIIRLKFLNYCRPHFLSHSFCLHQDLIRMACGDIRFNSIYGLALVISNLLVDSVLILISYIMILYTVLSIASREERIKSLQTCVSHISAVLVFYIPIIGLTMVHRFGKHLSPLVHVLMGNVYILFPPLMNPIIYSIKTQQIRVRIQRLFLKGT
Summary of the method: as §1

UniProt E9Q4X7 = target: T6, UniProt E9Q4X7
T6 sequence (whole entry): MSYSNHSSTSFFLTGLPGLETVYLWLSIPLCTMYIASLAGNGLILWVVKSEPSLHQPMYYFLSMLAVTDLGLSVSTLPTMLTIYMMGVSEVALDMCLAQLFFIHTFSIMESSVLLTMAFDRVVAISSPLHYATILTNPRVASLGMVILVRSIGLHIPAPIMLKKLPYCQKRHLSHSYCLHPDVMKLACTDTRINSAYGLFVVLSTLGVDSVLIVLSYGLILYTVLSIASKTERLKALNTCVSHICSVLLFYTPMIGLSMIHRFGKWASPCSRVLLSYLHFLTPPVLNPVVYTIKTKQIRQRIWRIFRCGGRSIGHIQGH
Summary of the method: as §1

UniProt E9Q546 = target: T7, UniProt E9Q546
T7 sequence (whole entry): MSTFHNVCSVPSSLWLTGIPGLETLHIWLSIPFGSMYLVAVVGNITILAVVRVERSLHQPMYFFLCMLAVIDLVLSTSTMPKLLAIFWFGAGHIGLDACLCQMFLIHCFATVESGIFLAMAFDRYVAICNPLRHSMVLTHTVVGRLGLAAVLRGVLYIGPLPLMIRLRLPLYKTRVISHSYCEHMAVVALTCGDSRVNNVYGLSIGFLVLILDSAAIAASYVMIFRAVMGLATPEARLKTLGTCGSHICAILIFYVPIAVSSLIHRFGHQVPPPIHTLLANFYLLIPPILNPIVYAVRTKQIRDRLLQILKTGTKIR
Summary of the method: as §1

UniProt E9Q6Z7 = target: T8, UniProt E9Q6Z7
T8 sequence (whole entry): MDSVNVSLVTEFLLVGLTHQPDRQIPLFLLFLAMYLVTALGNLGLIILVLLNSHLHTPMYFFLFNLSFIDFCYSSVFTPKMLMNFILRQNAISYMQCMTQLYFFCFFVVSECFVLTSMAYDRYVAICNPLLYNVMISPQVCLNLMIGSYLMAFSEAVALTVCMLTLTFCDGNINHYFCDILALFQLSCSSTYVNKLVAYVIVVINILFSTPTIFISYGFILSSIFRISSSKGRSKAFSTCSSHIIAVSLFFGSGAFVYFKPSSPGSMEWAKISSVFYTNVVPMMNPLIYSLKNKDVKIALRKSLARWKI
Summary of the method: as §1

UniProt E9QAT7 = target: T9, UniProt E9QAT7
T9 sequence (whole entry): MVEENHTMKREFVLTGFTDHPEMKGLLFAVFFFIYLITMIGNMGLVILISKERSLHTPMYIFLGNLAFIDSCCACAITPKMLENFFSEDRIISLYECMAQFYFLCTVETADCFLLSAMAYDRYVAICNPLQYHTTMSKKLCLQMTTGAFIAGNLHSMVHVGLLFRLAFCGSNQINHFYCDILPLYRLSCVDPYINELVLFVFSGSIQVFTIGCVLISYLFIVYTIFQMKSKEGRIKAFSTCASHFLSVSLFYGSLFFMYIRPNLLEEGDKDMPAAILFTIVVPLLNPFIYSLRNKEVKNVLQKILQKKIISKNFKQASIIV
Summary of the method: as §1

UniProt A2AVB5 = target: T10, UniProt A2AVB5
T10 sequence (whole entry): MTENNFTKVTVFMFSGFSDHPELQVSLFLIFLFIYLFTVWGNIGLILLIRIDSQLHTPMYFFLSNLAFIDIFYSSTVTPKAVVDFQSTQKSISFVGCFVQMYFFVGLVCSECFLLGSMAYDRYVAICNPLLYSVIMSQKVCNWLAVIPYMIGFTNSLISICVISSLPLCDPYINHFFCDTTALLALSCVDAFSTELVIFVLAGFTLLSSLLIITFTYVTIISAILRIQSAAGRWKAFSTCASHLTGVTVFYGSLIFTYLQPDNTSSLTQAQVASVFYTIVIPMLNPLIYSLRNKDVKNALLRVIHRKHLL
Summary of the method: as §1

UniProt B2RVX8 = target: T11, UniProt B2RVX8
T11 sequence (whole entry): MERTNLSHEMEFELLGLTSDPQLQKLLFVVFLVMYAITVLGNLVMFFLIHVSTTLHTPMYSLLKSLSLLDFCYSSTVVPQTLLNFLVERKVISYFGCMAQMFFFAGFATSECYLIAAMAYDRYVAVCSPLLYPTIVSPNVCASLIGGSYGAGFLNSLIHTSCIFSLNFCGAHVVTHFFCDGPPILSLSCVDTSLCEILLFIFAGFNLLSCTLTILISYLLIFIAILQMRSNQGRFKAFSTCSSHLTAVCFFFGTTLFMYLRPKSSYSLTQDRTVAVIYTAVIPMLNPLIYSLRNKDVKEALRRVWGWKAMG
Summary of the method: as §1

UniProt K7N609 = target: T12, UniProt K7N609
T12 sequence (whole entry): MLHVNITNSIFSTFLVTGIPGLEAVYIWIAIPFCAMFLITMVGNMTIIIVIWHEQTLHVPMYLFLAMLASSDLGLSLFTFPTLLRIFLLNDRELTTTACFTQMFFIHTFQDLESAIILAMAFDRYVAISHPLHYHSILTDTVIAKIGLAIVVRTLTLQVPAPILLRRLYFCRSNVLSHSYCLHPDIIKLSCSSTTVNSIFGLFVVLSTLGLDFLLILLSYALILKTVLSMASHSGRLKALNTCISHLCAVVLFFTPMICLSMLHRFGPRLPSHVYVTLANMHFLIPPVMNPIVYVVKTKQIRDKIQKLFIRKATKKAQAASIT
Summary of the method: as §1

UniProt E9PX47 = target: T13, UniProt E9PX47
T13 sequence (whole entry): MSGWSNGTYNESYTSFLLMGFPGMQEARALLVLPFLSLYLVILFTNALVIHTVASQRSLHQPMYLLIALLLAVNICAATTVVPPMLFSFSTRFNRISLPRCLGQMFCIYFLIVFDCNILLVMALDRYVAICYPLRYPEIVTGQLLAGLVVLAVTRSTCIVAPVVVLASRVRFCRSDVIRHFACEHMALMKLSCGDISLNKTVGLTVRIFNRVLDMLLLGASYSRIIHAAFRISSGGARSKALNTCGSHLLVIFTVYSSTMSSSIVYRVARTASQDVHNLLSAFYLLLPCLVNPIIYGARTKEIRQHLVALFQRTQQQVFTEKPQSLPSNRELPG
Summary of the method: as §1

UniProt E9PXN3 = target: T14, UniProt E9PXN3
T14 sequence (whole entry): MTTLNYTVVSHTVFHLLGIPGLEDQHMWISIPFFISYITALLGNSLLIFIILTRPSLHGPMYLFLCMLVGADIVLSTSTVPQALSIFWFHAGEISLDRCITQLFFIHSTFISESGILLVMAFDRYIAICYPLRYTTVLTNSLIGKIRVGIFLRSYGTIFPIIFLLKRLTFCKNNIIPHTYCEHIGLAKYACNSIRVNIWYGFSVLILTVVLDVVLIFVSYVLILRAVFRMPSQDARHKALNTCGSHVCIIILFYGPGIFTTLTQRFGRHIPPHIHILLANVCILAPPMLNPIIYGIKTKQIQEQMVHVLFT
Summary of the method: as §1

SMILES	odorant receptor agonist call (UniProt A2ATE5)	odorant receptor agonist call (UniProt A2AVB0)	odorant receptor agonist call (UniProt E1BM68)	odorant receptor agonist call (UniProt E9PVX1)	odorant receptor agonist call (UniProt E9PZ66)	odorant receptor agonist call (UniProt E9Q4X7)	odorant receptor agonist call (UniProt E9Q546)	odorant receptor agonist call (UniProt E9Q6Z7)	odorant receptor agonist call (UniProt E9QAT7)	odorant receptor agonist call (UniProt A2AVB5)	odorant receptor agonist call (UniProt B2RVX8)	odorant receptor agonist call (UniProt K7N609)	odorant receptor agonist call (UniProt E9PX47)	odorant receptor agonist call (UniProt E9PXN3)
COc1nccnc1C(C)C	inactive	inactive	active	inactive	inactive	inactive	inactive	inactive	inactive	–	–	–	–	–
CCCCCCCCS	inactive	inactive	–	inactive	inactive	inactive	inactive	inactive	–	inactive	inactive	inactive	–	–
CCCCC=O	inactive	inactive	–	inactive	inactive	inactive	inactive	inactive	–	–	–	–	inactive	inactive
CCSCC	inactive	inactive	–	inactive	inactive	inactive	inactive	inactive	–	–	–	–	–	–
Cc1occc1SSc1ccoc1C	inactive	inactive	–	inactive	inactive	inactive	inactive	inactive	–	–	–	–	–	–
CCCCCCC(C)O (stereo unspecified)	inactive	inactive	–	inactive	inactive	inactive	inactive	active	–	–	–	–	–	–
O=C(O)CCCCCBr	inactive	inactive	–	inactive	inactive	inactive	inactive	inactive	–	–	–	–	–	inactive
CC(=O)C=CC1=C(C)CCCC1(C)C	inactive	inactive	–	inactive	inactive	inactive	inactive	inactive	–	–	–	–	–	–
O=C(O)C1CCC1	inactive	inactive	–	inactive	inactive	inactive	inactive	inactive	–	–	–	–	–	–
CCCCCOC(=O)CC	inactive	inactive	–	inactive	inactive	inactive	inactive	inactive	–	–	–	–	–	–
CCSSCC	inactive	inactive	–	inactive	inactive	inactive	inactive	inactive	–	–	–	–	–	–
CC(C)CS	inactive	inactive	–	inactive	inactive	inactive	inactive	inactive	–	–	–	–	–	–
CCC=CCCC=CC=O	inactive	inactive	–	inactive	inactive	inactive	inactive	inactive	–	–	–	–	–	–
CCCCCCCCOC=O	inactive	inactive	–	inactive	inactive	inactive	inactive	inactive	–	–	–	–	–	–

Source: the M2OR odorant receptor database
